Assays:
[1] = system: Human immunodeficiency virus 1; assay: Antiviral activity against wild type HIV1 BaL in human TZM-b1 cells after 48 hrs by luciferase assay; format: functional, organism-based; conditions: Human immunodeficiency virus 1, BaL, TZM-b1, 48 h
Procedure, shortened: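 Infected with 200 TCID₅₀ HIV-1 BaL, then 48 h culture and luciferase readout. Inhibition relative to untreated controls; EC50 by nonlinear regression. Triplicate wells, at least two independent experiments.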

[2] = Cytotoxicity against human TZM-b1 cells infected with wild type HIV1 BaL after 48 hrs using formazan dye by WST1 assay; format: cell-based; conditions: TZM-bl cells infected with wild type HIV1 BaL
Procedure, shortened: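 WST-1 reagent added, and absorbance at 450 nm read after 90 min. Viability relative to untreated controls; CC50 by nonlinear regression. Three replicate wells, at least two independent experiments.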

[3] = Selectivity index, ratio of CC50 for human TZM-bl cells to EC50 for wild type HIV1 BaL; format: toxicity, cell-based; conditions: read-out: Ratio CC50/EC50
Procedure, shortened: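 SI taken as CC50/EC50. CC50 from a 48 h WST-1 viability assay (A450) in TZM-bl cells. EC50 from a 48 h luciferase readout in TZM-bl cells infected with 200 TCID₅₀ HIV-1 BaL after a 30 min compound pre-incubation with DEAE dextran. Both values by nonlinear regression.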

[4] = biological target: Human immunodeficiency virus type 1 reverse transcriptase (Human immunodeficiency virus 1, UniProt Q72547); assay: Inhibition of wild type HIV1 reverse transcriptase
[5] = system: Human immunodeficiency virus 1; assay: Ratio of TMC120 EC50 to compound EC50 for wild type HIV1 BaL infected in human TZM-b1 cells; format: functional
[6] = system: Human immunodeficiency virus 1; assay: Ratio of EC50 for HIV1 BaL expressing reverse transcriptase V106A mutant infected in human TZM-bl cells to EC50 for wild type HIV1 BaL in human TZM-bl cells; format: functional
[7] = system: Human immunodeficiency virus 1; assay: Antiviral activity against HIV1 BaL expressing reverse transcriptase V106A mutant infected in human TZM-bl cells after 48 hrs by luciferase assay; format: functional, organism-based; conditions: Human immunodeficiency virus 1, BaL
[8] = system: Human immunodeficiency virus 1; assay: Antiviral activity against HIV1 VI829 expressing reverse transcriptase Y181C mutant infected in human TZM-bl cells after 48 hrs by luciferase assay; format: functional, organism-based; conditions: Human immunodeficiency virus 1, VI829, TZM-bl
[9] = system: Human immunodeficiency virus 1; assay: Ratio of EC50 for HIV1 VI829 expressing reverse transcriptase Y181C mutant infected in human TZM-b1 cells to EC50 for wild type HIV1 VI829 in human TZM-b1 cells; format: functional
[10] = system: Human immunodeficiency virus 1; assay: Antiviral activity against wild type HIV1 VI829 infected in human TZM-b1 cells after 48 hrs by luciferase assay; format: functional, organism-based; conditions: Human immunodeficiency virus 1, VI829, TZM-b1, 48 h

SMILES: Cc1cc(C)c(Nc2ccc(=O)n(Nc3ccccc3)c2)c(C)c1
- EC50 [1]: > 10 µM

SMILES: N#Cc1ccc(Nn2cc(Nc3ccccc3)ccc2=O)cc1
- EC50 [1]: > 10 µM

SMILES: O=c1ccc(Nc2ccccc2)cn1Nc1ccccc1
- EC50 [1]: > 10 µM

SMILES: N#Cc1ccc(Nc2ccc(=O)n(Nc3ccc(C#N)cc3)c2)cc1
- EC50 [1]: > 10 µM

SMILES: Cc1cc(C)c(Nc2ccc(=O)n(Nc3ccc(C#N)cc3)n2)c(C)c1
- EC50 [1]: 1.37 µM
- CC50 at 48 h [2]: > 100 µM
- selectivity ratio [3]: > 69
- IC50 [4]: 547 µM
- Ratio EC50 [5]: 700

SMILES: Cc1cc(C)c(Nc2ccc(=O)n(Nc3ccc(C(F)(F)F)cc3)n2)c(C)c1
- EC50 [1]: > 10 µM

SMILES: Cc1cc(C)c(Nc2ccc(=O)n(Nc3cccc(C#N)c3)n2)c(C)c1
- EC50 [1]: > 10 µM
- CC50 at 48 h [2]: 5.04 µM
- selectivity ratio [3]: < 1

SMILES: Cc1cc(C)c(Oc2ccc(=O)n(Nc3ccc(C#N)cc3)n2)c(C)c1
- EC50 [1]: 0.69 µM
- CC50 at 48 h [2]: 19.9 µM
- Ratio EC50 [6]: 2
- selectivity ratio [3]: 29
- IC50 [4]: 100 µM
- EC50 [7]: 1.12 µM
- EC50 [8]: > 10 µM
- Ratio EC50 [9]: >64
- EC50 [10]: 0.16 µM

SMILES: Cc1cc(C)c(Oc2ccc(=O)n(Nc3ccc(C(F)(F)F)cc3)n2)c(C)c1
- EC50 [1]: 10 µM
- CC50 at 48 h [2]: 21.2 µM
- selectivity ratio [3]: 2.1

SMILES: Cc1cc(C)c(Oc2ccc(=O)n(Nc3ccc(F)cc3)n2)c(C)c1
- EC50 [1]: 9.64 µM
- CC50 at 48 h [2]: 23.5 µM
- selectivity ratio [3]: 2.4

SMILES: Cc1cc(C)c(Oc2ccc(=O)n(Nc3ccc(Cl)cc3)n2)c(C)c1
- EC50 [1]: 3.95 µM
- CC50 at 48 h [2]: 22.3 µM
- selectivity ratio [3]: 5.6

SMILES: Cc1cc(C)c(Oc2ccc(=O)n(Nc3cccc(C#N)c3)n2)c(C)c1
- EC50 [1]: > 10 µM

SMILES: Cc1cccc(C)c1Oc1ccc(=O)n(Nc2ccc(C#N)cc2)n1
- EC50 [1]: 7.63 µM
- CC50 at 48 h [2]: > 100 µM
- selectivity ratio [3]: > 13

SMILES: Cc1cccc(C)c1Oc1ccc(=O)n(Nc2ccc(F)cc2)n1
- EC50 [1]: > 10 µM

SMILES: Cc1cccc(C)c1Oc1ccc(=O)n(Nc2cccc(C#N)c2)n1
- EC50 [1]: > 10 µM

SMILES: Cc1cccc(C)c1Oc1ccc(=O)n(Nc2ccccc2)n1
- EC50 [1]: > 10 µM

SMILES: Cc1cc(C#N)cc(C)c1Oc1ccc(=O)n(Nc2ccc(C#N)cc2)n1
- EC50 [1]: 1.75 µM
- CC50 at 48 h [2]: 24.7 µM
- selectivity ratio [3]: 14

SMILES: Cc1cc(C#N)cc(C)c1Oc1ccc(=O)n(Nc2cccc(C#N)c2)n1
- EC50 [1]: > 10 µM

SMILES: Cc1cc(Cl)cc(C)c1Oc1ccc(=O)n(Nc2ccc(C#N)cc2)n1
- EC50 [1]: 0.6 µM
- CC50 at 48 h [2]: 14.1 µM
- Ratio EC50 [6]: 8
- selectivity ratio [3]: 23
- EC50 [7]: 4.55 µM
- EC50 [8]: > 10 µM
- Ratio EC50 [9]: >20
- EC50 [10]: 0.5 µM

SMILES: Cc1cc(Cl)cc(C)c1Oc1ccc(=O)n(Nc2cccc(C#N)c2)n1
- EC50 [1]: > 5 µM

SMILES: Cc1cc(Br)cc(C)c1Oc1ccc(=O)n(Nc2ccc(C#N)cc2)n1
- EC50 [1]: 0.64 µM
- CC50 at 48 h [2]: > 100 µM
- Ratio EC50 [6]: 5
- selectivity ratio [3]: > 193
- EC50 [7]: 2.97 µM
- EC50 [8]: > 10 µM
- Ratio EC50 [9]: >29
- EC50 [10]: 0.34 µM

SMILES: Cc1cc(Br)cc(C)c1Oc1ccc(=O)n(Nc2ccc(Cl)cc2)n1
- EC50 [1]: 3.19 µM
- CC50 at 48 h [2]: 63.5 µM
- selectivity ratio [3]: 20

SMILES: Cc1cc(C)c(Oc2nn(Nc3ccc(C#N)cc3)c(=O)c3ccccc23)c(C)c1
- EC50 [1]: 1.39 µM
- CC50 at 48 h [2]: 60.4 µM
- selectivity ratio [3]: 43.3
- IC50 [4]: 928 µM

SMILES: Cc1cc(Cl)cc(C)c1Oc1nn(Nc2ccc(C#N)cc2)c(=O)c2ccccc12
- EC50 [1]: 3.6 µM
- CC50 at 48 h [2]: 51.2 µM
- selectivity ratio [3]: 14.2

SMILES: Cc1cc(Cl)cc(C)c1Oc1nn(Nc2ccc(Cl)cc2)c(=O)c2ccccc12
- EC50 [1]: 10 µM

SMILES: Cc1cc(C)c(Nc2ccc(=O)n(Nc3ccc(C#N)cc3)c2)c(C)c1
- EC50 [1]: > 10 µM
- IC50 [4]: 760 µM

SMILES: Cc1cc(C)c(Nc2ccc(=O)n(Nc3ccc(C(F)(F)F)cc3)c2)c(C)c1
- EC50 [1]: > 10 µM

SMILES: Cc1cc(C)c(Nc2ccc(=O)n(Nc3cccc(C#N)c3)c2)c(C)c1
- EC50 [1]: > 10 µM

SMILES: Cc1cc(C)c(Nc2ccnc(Nc3ccc(C#N)cc3)n2)c(C)c1 [DAPIVIRINE]
- EC50 [1]: 0.002 µM
- CC50 at 48 h [2]: 2.88 µM
- Ratio EC50 [6]: 1.3
- selectivity ratio [3]: 1440
- IC50 [4]: 2.5 µM
- EC50 [7]: 0.0025 µM
- EC50 [8]: 0.0108 µM
- Ratio EC50 [9]: 5.4
- EC50 [10]: 0.002 µM

Reference: ChEMBL document CHEMBL1828507, “Novel diarylpyridinones, diarylpyridazinones and diarylphthalazinones as potential HIV-1 nonnucleoside reverse transcriptase inhibitors (NNRTIs)” (Bioorg Med Chem, 2011)
